Calls of active or inactive are those of the source. The rule behind the calls is not given here.
Columns and labels:
[1] = biological target: Trypsin (Homo sapiens) (UniProt P07477+P07478+P35030); experiment: Binding affinity to trypsin (unknown origin) assessed as change in fluorescence intensity at 10 uM measured after 60 mins by fluorescence assay; type: protein assay
Method in brief: (§1)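 Selectivity panel: probe was incubated with each enzyme or biomolecule in 10 mM PBS, pH 7.4, containing 1% DMSO, for 60 min at room temperature. Fluorescence intensity was read at 532 nm with excitation at 465 nm.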

[2] = system: HeLa; experiment: Cytotoxicity against human HeLa cells assessed as reduction in cell viability measured after 72 hrs by CCK8 assay; type: cell-based
Method in brief: (§2)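 Log-phase HeLa or CT26 cells were seeded at 6 × 10³ per well and grown 24 h at 37 °C, 5% CO₂. Cells were treated with a concentration series in triplicate for 72 h. Medium was then replaced with medium containing 10% CCK8 and incubated a further 40 min.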

[3] = biological target: T1, Indoleamine 2,3-dioxygenase 1 (Homo sapiens, UniProt P14902); experiment: Binding affinity to IDO1 in IFNgamma-stimulated human HeLa cells at 5 nM measured after 5 mins in presence of IDO1 inhibitor epacadostat by Hoechst staining based confocal fluorescence imaging analysis
Method in brief: (§3)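 Living HeLa cells, either unstimulated or stimulated with IFN-γ (50 ng/mL, 12 h), were stained with Hoechst for 20 min and then with probe for 5 min before confocal imaging in the green channel.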
Target sequence in this assay (P14902 whole entry, looked up): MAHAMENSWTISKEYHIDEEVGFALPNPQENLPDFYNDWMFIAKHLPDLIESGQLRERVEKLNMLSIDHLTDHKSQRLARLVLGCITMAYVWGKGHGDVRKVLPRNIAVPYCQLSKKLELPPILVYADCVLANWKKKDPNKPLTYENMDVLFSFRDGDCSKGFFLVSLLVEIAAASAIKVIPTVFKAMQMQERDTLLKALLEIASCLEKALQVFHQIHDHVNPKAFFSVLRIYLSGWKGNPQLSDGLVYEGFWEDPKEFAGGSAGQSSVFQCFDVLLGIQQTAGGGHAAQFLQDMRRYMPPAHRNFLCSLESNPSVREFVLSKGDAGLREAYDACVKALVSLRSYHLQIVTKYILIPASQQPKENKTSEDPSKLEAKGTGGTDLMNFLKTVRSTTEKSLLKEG

[4] = system: Escherichia coli; experiment: Binding affinity to Escherichia coli beta-galactosidase assessed as change in fluorescence intensity at 10 uM measured after 60 mins by fluorescence assay; method in brief: as §1
[5] = biological target: T1, Indoleamine 2,3-dioxygenase 1; experiment: Binding affinity to recombinant human IDO1 expressed in Escherichia coli BL21 (DE3) assessed as increase in fluorescence intensity at 10 uM measured after 60 mins by fluorescence assay relative to control
Method in brief: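 Human IDO1 was expressed in E. coli BL21(DE3), induced with 0.4 mM IPTG at OD600 0.6 for 18 h at 18 °C, then purified on Ni column (0–250 mM imidazole gradient) and gel filtration. Probe was titrated with increasing IDO1 in 10 mM PBS, pH 7.4, 1% DMSO, for 60 min at room temperature. Fluorescence: excitation 465 nm, emission 532 nm. Detection limit was taken at signal-to-noise ratio 3.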
Target sequence in this assay (P14902 whole entry, looked up): as above

[6] = biological target: T1, Indoleamine 2,3-dioxygenase 1; experiment: Inhibition of recombinant human IDO1 expressed in Escherichia coli BL21 (DE3) using tryptophan as substrate
Target sequence in this assay (P14902 whole entry): as the sequence (P14902 whole entry, looked up) above

[7] = system: CT26; experiment: Antitumor activity against mouse CT26 cells implanted in BALB/c mouse assessed as tumor growth inhibition at 100 mg/kg, po administered daily for 12 days relative to control; type: functional; details: 288 h, time 12 day, read-out: TGI
Method in brief: (§4)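 Female Balb/c mice, 4–5 weeks old, were inoculated subcutaneously in the right forelimb with 5 × 10⁵ log-phase CT26 cells in RPMI. Once tumors reached about 50 mm³, mice were randomized (n = 5 per group) and dosed orally at 100 mg/kg daily. Tumor length, width and body weight were recorded every other day, with V = ½ab². Mice were sacrificed when control tumors approached 2000 mm³. TGI = (Vcontrol − Vcompound)/Vcontrol at the last day. Data are mean ± SEM; Student's t-test.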

[8] = organism: Bos taurus; experiment: Binding affinity to bovine hemoglobin assessed as change in fluorescence intensity at 10 uM measured after 60 mins by fluorescence assay; method in brief: as §1
[9] = Toxicity in BALB/c mouse implanted with mouse CT26 cells assessed as loss of body weight at 100 mg/kg, po administered daily for 12 days measured every other day during compound dosing; type: organism-based; details: in vivo, 288 h, time 12 day; method in brief: as §4
[10] = biological target: T1, Indoleamine 2,3-dioxygenase 1; experiment: Binding affinity to IDO1 in IFNgamma-stimulated human HeLa cells at 5 nM measured after 5 mins by Hoechst staining based confocal fluorescence imaging analysis; method in brief: as §3
Target sequence in this assay (P14902 whole entry, looked up): as above

[11] = biological target: Albumin (Bos taurus, UniProt P02769); experiment: Binding affinity to bovine serum albumin assessed as change in fluorescence intensity at 10 uM measured after 60 mins by fluorescence assay; type: ADME; details: cattle, isolated protein, 1 h; method in brief: as §1
[12] = Binding affinity to GSH assessed as change in fluorescence intensity at 10 uM measured after 60 mins by fluorescence assay; method in brief: as §1
[13] = biological target: Albumin (Homo sapiens, UniProt P02768); experiment: Binding affinity to human serum albumin assessed as change in fluorescence intensity at 10 uM measured after 60 mins by fluorescence assay; type: ADME; details: isolated protein, 1 h; method in brief: as §1
[14] = system: Aspergillus oryzae; experiment: Binding affinity to oryzae beta-galactosidase assessed as change in fluorescence intensity at 10 uM measured after 60 mins by fluorescence assay; method in brief: as §1
[15] = organism: Homo sapiens; experiment: Binding affinity to chymotrypsin (unknown origin) assessed as change in fluorescence intensity at 10 uM measured after 60 mins by fluorescence assay; method in brief: as §1
[16] = system: CT26; experiment: Cytotoxicity against mouse CT26 cells assessed as reduction in cell viability measured after 72 hrs by CCK8 assay; type: cell-based; details: CT26, 72 h; method in brief: as §2
[17] = Drug uptake in human HeLa cells at 5 nM measured after 5 mins by Hoechst staining based confocal fluorescence imaging analysis; type: ADME, cell-based; details: 0.005 µM; method in brief: as §3
[18] = biological target: T1, Indoleamine 2,3-dioxygenase 1; experiment: Inhibition of IDO1 in IFNgamma-stimulated human HeLa cells using tryptophan as substrate measured after 48 hrs
Target sequence in this assay (P14902 whole entry): as the sequence (P14902 whole entry, looked up) above

[19] = biological target: T1, Indoleamine 2,3-dioxygenase 1; experiment: Binding affinity to IDO1 in IFNgamma-stimulated human HeLa cells at 3.5 nM measured after 5 mins in presence of IDO1 inhibitor epacadostat by Hoechst staining based confocal fluorescence imaging analysis; method in brief: as §3
Target sequence in this assay (P14902 whole entry, looked up): as above

[20] = biological target: T1, Indoleamine 2,3-dioxygenase 1; experiment: Binding affinity to IDO1 in IFNgamma-stimulated human HeLa cells at 3.5 nM measured after 5 mins by Hoechst staining based confocal fluorescence imaging analysis; method in brief: as §3
Target sequence in this assay (P14902 whole entry, looked up): as above

[21] = Drug uptake in human HeLa cells at 3.5 nM measured after 5 mins by Hoechst staining based confocal fluorescence imaging analysis; type: ADME, cell-based; details: 0.0035 µM; method in brief: as §3

Sequence of Albumin (Homo sapiens, UniProt P02768) (P02768 whole entry): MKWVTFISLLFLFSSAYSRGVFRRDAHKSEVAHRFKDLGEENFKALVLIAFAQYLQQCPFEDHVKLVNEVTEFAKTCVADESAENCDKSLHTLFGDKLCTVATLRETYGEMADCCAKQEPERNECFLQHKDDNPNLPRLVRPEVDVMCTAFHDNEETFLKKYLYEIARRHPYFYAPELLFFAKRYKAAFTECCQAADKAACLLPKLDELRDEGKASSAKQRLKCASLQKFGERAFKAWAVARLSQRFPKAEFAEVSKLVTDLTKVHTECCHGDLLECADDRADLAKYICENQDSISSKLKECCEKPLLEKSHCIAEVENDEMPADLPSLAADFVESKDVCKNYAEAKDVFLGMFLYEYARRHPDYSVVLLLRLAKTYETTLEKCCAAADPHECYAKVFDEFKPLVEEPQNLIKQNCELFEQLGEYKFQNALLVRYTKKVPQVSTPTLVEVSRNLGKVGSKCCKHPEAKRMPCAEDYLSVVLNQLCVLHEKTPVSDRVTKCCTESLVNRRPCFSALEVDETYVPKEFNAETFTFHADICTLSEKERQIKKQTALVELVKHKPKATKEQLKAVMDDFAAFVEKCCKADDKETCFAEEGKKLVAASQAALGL
Sequence of Albumin (Bos taurus, UniProt P02769) (P02769 whole entry): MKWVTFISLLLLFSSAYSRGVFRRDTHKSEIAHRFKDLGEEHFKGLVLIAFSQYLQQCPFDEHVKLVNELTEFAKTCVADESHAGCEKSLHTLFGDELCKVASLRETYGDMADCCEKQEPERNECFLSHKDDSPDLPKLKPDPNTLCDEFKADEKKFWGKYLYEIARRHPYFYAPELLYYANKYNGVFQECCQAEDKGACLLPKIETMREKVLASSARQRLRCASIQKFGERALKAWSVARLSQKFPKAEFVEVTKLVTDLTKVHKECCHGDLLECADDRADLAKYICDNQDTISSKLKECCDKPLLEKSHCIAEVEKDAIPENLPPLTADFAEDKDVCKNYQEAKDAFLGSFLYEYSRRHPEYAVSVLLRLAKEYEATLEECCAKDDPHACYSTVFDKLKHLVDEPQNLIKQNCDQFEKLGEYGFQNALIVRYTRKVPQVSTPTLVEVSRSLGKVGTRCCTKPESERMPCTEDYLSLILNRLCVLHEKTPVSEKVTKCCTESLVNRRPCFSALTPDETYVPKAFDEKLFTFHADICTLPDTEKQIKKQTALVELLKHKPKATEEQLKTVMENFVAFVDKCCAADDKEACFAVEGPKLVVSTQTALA

| Compound | Activity [1] | IC50 [2] [nM] | Activity [4] | IC50 [6] [nM] | inhibition in vivo at 100 mg/kg [7] [%] | Activity [8] | Activity [10] | Activity [11] | Activity [12] | Activity [13] | Activity [14] | Activity [15] | IC50 [16] [nM] | IC50 [18] [nM] | Activity [5] | further results |
| --- | --- | --- | --- | --- | --- | --- | --- | --- | --- | --- | --- | --- | --- | --- | --- | --- |
| O=C(CCNc1ccc([N+](=O)[O-])c2nonc12)NCCNc1nonc1/C(=N/O)Nc1ccc(F)c(Br)c1 | inactive | > 100000 | inactive | 12 | 46 | inactive | Active | Not Active | inactive | Not Active | inactive | inactive | > 100000 | 10 |  | Activity [3]: inactive; fold change (FC) [5]: 5; Activity [9]: Non-Toxic; Drug uptake [17]: Not Active |
| NS(=O)(=O)NCCNc1nonc1/C(=N/O)Nc1ccc(F)c(Br)c1 [EPACADOSTAT] |  | > 100000 |  |  | 49 |  |  |  |  |  |  |  | > 100000 |  |  |  |
| O=[N+]([O-])c1ccc(NCCNc2nonc2/C(=N/O)Nc2ccc(F)c(Br)c2)c2nonc12 | inactive | > 100000 | inactive | 28 |  | inactive |  | Not Active | inactive | Not Active | inactive | inactive | > 100000 | 15 | Active | Activity [19]: inactive; Activity [20]: Active; Drug uptake [21]: Not Active |
| O=C(CNc1ccc([N+](=O)[O-])c2nonc12)NCCNc1nonc1/C(=N/O)Nc1ccc(F)c(Br)c1 | inactive | > 100000 | inactive | 1320 |  | inactive | inactive | Not Active | inactive | Not Active | inactive | inactive | > 100000 | > 5000 | inactive |  |
